The subject of one assay is OCT4. Kind of assay: NCCIT-OCT4 response element-driven luciferase reporter assay. It is filed as cell-based, human. Conditions: for induction of OCT4 expression in NCCIT-OCT4 reporter cell line: histone demethylase inhibitors incubated for 48 h.
The test system of another assay is NANOG. Kind of assay: NCCIT-NANOG response element-driven luciferase reporter assay. Format: cell-based, human. On the technique in general: A reporter such as luciferase makes a cellular process visible.
Another assay relates to human fibroblasts. Kind of assay: qRT-PCR of reprogramming-associated genes in human fibroblasts. Format: cell-based.
Assay [1] deals with human primary fibroblasts. Kind of assay: OSKM episomal reprogramming, TRA-1-60+ colonies counting. It is filed as cell-based. A digest of the protocol:
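Human primary fibroblasts, including OSKM-resistant lines and fibroblasts carrying an LTR7-EGFP promoter reporter, transfected with episomal OSKM with or without test compound; OSKM-only fibroblasts serve as comparison. ESC-like colonies stained for TRA-1-60, and reprogramming efficiency taken as the count of TRA-1-60-positive colonies.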

The next assay addresses KDM5. As to the kind of experiment: KDM5 demethylase activity/inhibition assay. It is filed as biochemical.
A further assay concerns the target KDM4. Kind of assay: KDM4 demethylase activity/inhibition assay. It is filed as biochemical.
A further assay deals with LSD1 (Homo sapiens, UniProt O60341). As to the kind of experiment: LSD1 activity/inhibition assay. It is filed as biochemical.
The next assay has as its target KDM5C (Homo sapiens, UniProt P41229). Kind of assay: Demethylase assay on KDM5C immunoprecipitated from cells. It is filed as biochemical.
Another assay has as its system KDM5D. Kind of assay: Demethylase assay on KDM5D immunoprecipitated from cells. Format: biochemical.
The next assay deals with hPSCs. As to the kind of experiment: Viability and maintenance of hPSCs after single cell expansion. Format: cell-based, human. Conditions: 10 μM.
The subject of another assay is methylated H3K4. As to the kind of experiment: In vitro H3K4 methylation assay. It is filed as biochemical. Conditions: micromolar concentrations.

pIC50: −log10 of the molar value.

Sequence of KDM5C (P41229 whole entry): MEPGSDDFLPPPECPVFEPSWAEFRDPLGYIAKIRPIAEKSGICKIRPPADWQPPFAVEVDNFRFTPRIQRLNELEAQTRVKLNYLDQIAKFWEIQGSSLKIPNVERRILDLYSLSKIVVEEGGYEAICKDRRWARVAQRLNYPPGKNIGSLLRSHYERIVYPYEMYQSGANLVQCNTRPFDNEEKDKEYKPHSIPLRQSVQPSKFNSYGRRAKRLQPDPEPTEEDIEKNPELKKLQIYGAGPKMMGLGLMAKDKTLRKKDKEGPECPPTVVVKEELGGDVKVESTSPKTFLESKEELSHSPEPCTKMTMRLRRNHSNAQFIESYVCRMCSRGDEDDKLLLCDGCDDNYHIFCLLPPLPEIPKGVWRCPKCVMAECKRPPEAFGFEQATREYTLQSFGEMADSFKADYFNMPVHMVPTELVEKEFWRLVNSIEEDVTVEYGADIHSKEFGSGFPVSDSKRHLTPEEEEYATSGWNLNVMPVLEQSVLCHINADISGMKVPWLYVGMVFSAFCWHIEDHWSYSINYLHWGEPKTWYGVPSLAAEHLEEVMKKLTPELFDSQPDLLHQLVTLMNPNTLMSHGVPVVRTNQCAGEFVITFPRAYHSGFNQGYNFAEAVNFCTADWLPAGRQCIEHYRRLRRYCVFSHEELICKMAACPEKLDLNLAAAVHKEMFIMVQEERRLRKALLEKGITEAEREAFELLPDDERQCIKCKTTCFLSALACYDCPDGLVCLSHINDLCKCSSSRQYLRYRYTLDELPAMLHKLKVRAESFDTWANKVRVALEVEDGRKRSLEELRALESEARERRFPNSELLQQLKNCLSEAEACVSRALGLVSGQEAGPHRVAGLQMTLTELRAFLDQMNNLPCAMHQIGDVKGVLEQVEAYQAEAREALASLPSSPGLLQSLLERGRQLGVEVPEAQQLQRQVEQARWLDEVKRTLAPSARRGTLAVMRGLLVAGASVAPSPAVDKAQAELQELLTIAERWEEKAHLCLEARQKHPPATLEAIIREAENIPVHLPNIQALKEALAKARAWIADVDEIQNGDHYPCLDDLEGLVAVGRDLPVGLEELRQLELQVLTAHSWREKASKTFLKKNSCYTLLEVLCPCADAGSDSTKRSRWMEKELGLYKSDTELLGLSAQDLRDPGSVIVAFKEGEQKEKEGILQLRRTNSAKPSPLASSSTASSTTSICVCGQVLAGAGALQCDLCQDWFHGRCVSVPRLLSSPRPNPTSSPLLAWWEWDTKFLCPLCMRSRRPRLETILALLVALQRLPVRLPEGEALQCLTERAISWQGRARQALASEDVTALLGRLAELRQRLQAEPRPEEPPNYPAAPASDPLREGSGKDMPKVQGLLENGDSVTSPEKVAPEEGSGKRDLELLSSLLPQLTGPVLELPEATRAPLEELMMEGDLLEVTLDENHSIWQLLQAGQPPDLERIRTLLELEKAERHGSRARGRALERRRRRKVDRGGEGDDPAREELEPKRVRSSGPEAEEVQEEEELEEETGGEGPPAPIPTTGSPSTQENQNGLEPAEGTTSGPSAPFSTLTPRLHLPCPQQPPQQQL

Take `CC(C)c1c(-c2ccccc2)[nH]c2c(C#N)cnn2c1=O` [CPI-455]: in the assay on OCT4, the “induction of OCT4 expression in NCCIT-OCT4 reporter cell line” value was found to be 3 fold.

Regarding `Clc1ccc(N/N=C(\c2ccccc2)c2ccccn2)nc1` [JIB-04], the “induction of OCT4 expression in NCCIT-OCT4 reporter cell line” value in the assay on OCT4 was found to be 5 fold.

With `Cc1ccc(-c2cn3cc(C)ccc3n2)cc1` [O4I3, 6-methyl-2-(p-tolyl)imidazo[1,2-a]pyridine], the “induction of OCT4” value in the assay with OCT4 (NCCIT-OCT4 reporter cells, low nanomolar doses, compared with untreated cells) is listed as ~10 fold. Further, the “induction of NANOG” value with NANOG (NCCIT-NANOG reporter cells, low nanomolar doses, compared with untreated cells) is ~10 fold. For the same molecule, in the assay on human fibroblasts (human fibroblasts), the “increase of CDH1 mRNA” value is “about 100 fold” and the “induction of NANOG mRNA” value is listed as “approximately 10 fold”. For the same molecule, in the assay on human fibroblasts (human fibroblasts, 50 nM), the “increase of SOX2 mRNA” value was “about 100 fold” and the “induction of OCT4 mRNA” value is listed as “approximately 10 fold”. Moreover, in the assay on human fibroblasts (treated human fibroblasts), the “CDH1 mRNA level versus hPSCs” value was “approximately 10%”, the “NANOG mRNA level versus hPSCs” value is ~1%, the “OCT4 mRNA level versus hPSCs” value was ~0.1% and the “SOX2 mRNA level versus hPSCs” value was ~1%. Also, the “increase of the number of TRA-1-60-positive colonies” value in assay [1] (50 nM added to OSKM, HF1 and HF2, compared with OSKM-only-treated fibroblasts) is 10–20 times. Also, the “iPSC-like colonies in fibroblasts resistant to OSKM-mediated reprogramming” value in [1] (HFF-LTR7-EGFP and HF4, with OSKM) is “appeared”. In assay [1] (with compound, from ∼0.01% without), the episome-based reprogramming efficiency is recorded as ~0.1%. Further, the negative logarithm of the IC50 (pIC50) at KDM5 (read-out: KDM5 IC50, whole-cell nuclear extraction) is 9.10. On KDM4 (read-out: KDM4 IC50, whole-cell nuclear extraction), the negative logarithm of the IC50 (pIC50) is 6.60. The “inhibition of LSD1 activity” value at LSD1 is listed as “could not be detected”. Further, the “inhibitory effect on LSD1” value against LSD1 (even at a concentration of 100 μM) is listed as “hardly detected”. Moreover, the “fold less potent IC50 on KDM5C than on KDM5A” value at KDM5C was 40 fold. The “fold less potent IC50 on KDM5D than on KDM5A” value with KDM5D worked out at 20 fold.

With `Cc1ccc(-c2nc3ccc(C)cn3c2CC(=O)N(C)C)cc1` [zolpidem, reference compound], the “induction in NCCIT-OCT4 reporter cells” value in the assay with OCT4 (10 μM, 48 h) is given as ~2 fold. For the same molecule, the “induction in NCCIT-NANOG reporter cells” value in the assay on NANOG (10 μM, 48 h) is ~2 fold. For the same molecule, the “maintenance of iPSCs” value with hPSCs is given as “promoted the maintenance”. The “iPSC-like colonies in fibroblasts resistant to OSKM-mediated reprogramming” value in assay [1] (10 μM, with OSKM) is “appeared”. The “protection of H3K4 methylation” value in the assay with methylated H3K4 is recorded as “protected”. In the assay with KDM5 (micromolar concentrations), the “inhibition of KDM5” value is recorded as “inhibited”. Besides, in the assay with KDM4 (micromolar concentrations), the “inhibition of KDM4” value was “inhibited”. Moreover, at LSD1, the “inhibition of LSD1 activity” value is “could not be detected”.

A word on the pIC50: it is the IC50 on a negative log10 scale, so that one unit is a factor of ten.

These data come from publication PMC6354736 (iScience, 2019).
